Data: paper PMC8381683 (Pharmacology Research & Perspectives, 2021)
Read-outs that look alike come from different tables or passages of the source.

Experiments:
[1] = test system: DA turnover in the rat striatum; assay: In vivo DA turnover and serotonin biomarkers in the rat striatum
[2] = test system: C57BL/6J mice; assay: Food intake in the mouse; type: in vivo
Outline: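 C57BL/6J mice (24–26 g) single-housed on a reversed 12 h/12 h cycle, lights off at 9:00 a.m. Test compound given p.o. (vehicle 1% methylcellulose in water, 10 ml/kg) or i.p. 15 min before lights-off. Food consumption recorded at 1:00 p.m., 4 h after lights-off. 8 mice per group.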

[3] = target: human H3 histamine receptor (Homo sapiens, UniProt Q9Y5N1); assay: [35S]-GTPγS functional binding assay on the H3 histamine receptor; type: biochemical
[4] = target: human NET (SLC6A2) (Homo sapiens, UniProt P23975); assay: fluorescence-based neurotransmitter transporter uptake assay, NET; type: cell-based
[5] = test system: male Wistar rats; assay: Behavioral drug sensitization in the rat; type: in vivo
Outline: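 Male Wistar rats (240–270 g) habituated 1 h in the test room before each daily session. Dosed p.o. (vehicle 1% methylcellulose, 4 ml/kg) or i.p. (saline) immediately before placement in the same dim (5 lux) 76×76 cm open field. Five sessions between 1 and 5 p.m. on 5 successive days. Locomotion video-tracked for 40 min. n=5–6. ANOVA/Fisher's LSD versus vehicle; paired t test versus day 1.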

[6] = for Brain AUC0-8h / Brain C max / Brain C max (molar): 10 mg/kg, p.o., male Swiss mice; for Brain C max at pharmacologically active doses / Brain C max at pharmacologically active doses (molar): male, Swiss, mouse, in vivo, po
[7] = test system: tele-methylhistamine in the brain of mice; conditions: cited from earlier work
[8] = in vivo; conditions: male, Swiss, mouse, po, 10 mg/kg
[9] = target: human DAT (SLC6A3) (Homo sapiens, UniProt Q01959); assay: cell-based
[10] = target: human SERT (SLC6A4) (Homo sapiens, UniProt P31645); assay: cell-based; type: cell-based
[11] = test system: C57BL/6J mice; assay: Spontaneous locomotor activity in the mouse; type: in vivo; conditions: p.o.
[12] = test system: C57BL/6J mice; assay: Effect of pitolisant on solriamfetol- or modafinil-induced locomotor activity; type: in vivo, mouse; conditions: pitolisant 20 mg/kg, p.o.
[13] = 10 mg/kg, p.o., male Swiss mice, ref Ligneau et al. 29, cited from earlier work
[14] = test system: extracellular DA in the rat nucleus accumbens; conditions: cited from earlier work
[15] = cited from earlier work
[16] = test system: extracellular DA in the rat nucleus accumbens; assay: In vivo microdialysis in the rat nucleus accumbens; conditions: p.o.
Outline: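 Under chloral hydrate (400 mg/kg i.p.), rats received a stereotaxic guide cannula in nucleus accumbens (AP +1.2 mm from bregma, […], DV −5.8 mm from dura). Recovery ≥5 days, single-housed. In freely moving rats, extracellular DA sampled via a 2-mm microdialysis probe after oral test compound or vehicle (1% methylcellulose in water, 5 ml/kg). n=5–8. ANOVA/Dunnett versus vehicle.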

[17] = test system: tele-methylhistamine in the brain of mice; assay: Assay of tele-methylhistamine in the brain of mice; type: in vivo, mouse; conditions: 30 and 100 mg/kg, p.o., 90 min after treatment
Outline: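 Male OF1 mice (22–25 g) fasted 16 h, then dosed orally with test compound or vehicle (1% methylcellulose in water, 10 ml/kg). Killed 90 min later. Brain homogenised in 10 volumes ice-cold 0.4 N perchloric acid and centrifuged 2000 g, 30 min, 4℃. Supernatant stored at −20℃. Tele-methylhistamine measured by enzyme immunoassay.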

[18] = D-amphetamine i.p., dose and time not given
[19] = 64 mg/kg, i.p., fifth day of repeated administration

Sequence of human SERT (SLC6A4) (P31645 whole entry): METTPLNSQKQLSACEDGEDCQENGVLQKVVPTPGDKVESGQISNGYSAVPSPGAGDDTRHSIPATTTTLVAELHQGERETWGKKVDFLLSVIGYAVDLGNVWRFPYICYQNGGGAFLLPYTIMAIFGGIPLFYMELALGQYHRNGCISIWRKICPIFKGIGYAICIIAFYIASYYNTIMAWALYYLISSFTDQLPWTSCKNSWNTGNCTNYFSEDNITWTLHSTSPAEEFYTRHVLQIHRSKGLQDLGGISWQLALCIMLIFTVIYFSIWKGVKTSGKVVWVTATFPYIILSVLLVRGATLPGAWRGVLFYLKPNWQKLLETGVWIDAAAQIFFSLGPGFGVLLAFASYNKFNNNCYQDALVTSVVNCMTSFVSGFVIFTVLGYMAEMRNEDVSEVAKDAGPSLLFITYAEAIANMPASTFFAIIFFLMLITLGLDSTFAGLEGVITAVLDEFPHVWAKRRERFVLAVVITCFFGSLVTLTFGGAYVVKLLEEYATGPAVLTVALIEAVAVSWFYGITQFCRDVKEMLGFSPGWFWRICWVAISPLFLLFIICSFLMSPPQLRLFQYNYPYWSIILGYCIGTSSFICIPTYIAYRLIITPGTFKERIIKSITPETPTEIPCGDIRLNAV
Sequence of human NET (SLC6A2) (P23975 1-628 isoform P23975-2): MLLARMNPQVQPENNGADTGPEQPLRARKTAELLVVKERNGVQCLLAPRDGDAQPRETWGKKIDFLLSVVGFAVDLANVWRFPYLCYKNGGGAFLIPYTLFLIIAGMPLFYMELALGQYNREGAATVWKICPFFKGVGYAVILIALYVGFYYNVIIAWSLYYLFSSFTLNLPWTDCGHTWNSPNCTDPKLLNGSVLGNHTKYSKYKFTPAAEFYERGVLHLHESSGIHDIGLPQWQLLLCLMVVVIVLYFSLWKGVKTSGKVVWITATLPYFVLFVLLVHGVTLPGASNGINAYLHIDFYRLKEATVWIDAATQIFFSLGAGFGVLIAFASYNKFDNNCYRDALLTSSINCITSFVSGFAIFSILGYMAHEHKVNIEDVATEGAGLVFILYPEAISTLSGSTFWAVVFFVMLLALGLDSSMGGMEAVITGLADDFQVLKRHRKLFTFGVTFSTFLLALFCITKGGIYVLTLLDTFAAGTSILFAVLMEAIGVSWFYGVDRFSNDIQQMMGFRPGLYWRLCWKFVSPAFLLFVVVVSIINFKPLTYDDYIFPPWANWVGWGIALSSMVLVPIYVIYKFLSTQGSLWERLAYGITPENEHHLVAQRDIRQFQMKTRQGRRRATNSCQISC
Sequence of human DAT (SLC6A3) (Q01959 whole entry): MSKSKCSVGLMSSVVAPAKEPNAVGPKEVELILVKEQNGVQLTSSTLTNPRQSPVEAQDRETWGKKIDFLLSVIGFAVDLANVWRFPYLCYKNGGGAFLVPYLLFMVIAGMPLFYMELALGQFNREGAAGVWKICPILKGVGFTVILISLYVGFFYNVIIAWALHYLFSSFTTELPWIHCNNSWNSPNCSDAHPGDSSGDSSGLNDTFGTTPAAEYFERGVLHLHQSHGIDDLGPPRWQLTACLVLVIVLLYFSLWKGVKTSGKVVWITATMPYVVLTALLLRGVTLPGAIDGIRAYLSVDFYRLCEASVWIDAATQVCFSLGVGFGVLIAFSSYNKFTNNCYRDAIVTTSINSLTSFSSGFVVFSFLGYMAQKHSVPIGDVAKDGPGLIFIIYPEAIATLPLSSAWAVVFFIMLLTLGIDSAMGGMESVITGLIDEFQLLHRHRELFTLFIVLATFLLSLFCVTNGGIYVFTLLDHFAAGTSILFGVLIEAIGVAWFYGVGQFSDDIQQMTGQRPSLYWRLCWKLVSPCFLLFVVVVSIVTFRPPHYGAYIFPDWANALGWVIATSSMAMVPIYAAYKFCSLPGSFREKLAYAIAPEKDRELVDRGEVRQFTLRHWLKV
Sequence of human H3 histamine receptor (Q9Y5N1 whole entry): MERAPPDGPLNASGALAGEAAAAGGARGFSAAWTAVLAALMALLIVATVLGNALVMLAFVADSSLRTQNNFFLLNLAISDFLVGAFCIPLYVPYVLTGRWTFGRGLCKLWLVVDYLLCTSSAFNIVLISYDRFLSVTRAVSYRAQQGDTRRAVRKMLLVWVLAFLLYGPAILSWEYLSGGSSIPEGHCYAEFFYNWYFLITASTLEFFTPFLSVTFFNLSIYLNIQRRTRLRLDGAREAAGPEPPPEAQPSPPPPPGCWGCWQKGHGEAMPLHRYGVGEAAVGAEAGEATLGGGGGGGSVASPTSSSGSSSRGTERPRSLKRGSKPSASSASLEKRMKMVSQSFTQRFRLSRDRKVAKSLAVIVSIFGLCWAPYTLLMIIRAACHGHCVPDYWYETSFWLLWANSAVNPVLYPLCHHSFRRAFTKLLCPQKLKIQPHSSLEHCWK

C[C@H](N)Cc1ccccc1 [D‐amphetamine]
change of DA in the rat striatum [1, 18]: +25%
change of DOPAC in the rat striatum [1, 18]: −15%
decrease in food consumption compared with controls (4 h) ([2]; 3 mg/kg, i.p.): 56%

NC(=O)C[S+]([O-])C(c1ccccc1)c1ccccc1 (stereo not drawn) [Modafinil]
Kb [3]: > 10 µM
Ki [4]: > 10 µM
hNET Ki ([4]; CHO cells expressing human NET, Ki from IC50 by Cheng-Prusoff): inactive
increase of rat locomotor activity versus controls ([5]; 64 mg/kg, i.p., acute administration (day 1)): +145%
increase of rat locomotor activity versus control rats [5, 19]: 419%
increase of rat locomotor activity versus same treated rats at day 1 [5, 19]: 53%
reduction in food intake (4 h) ([2]; 64 mg/kg, p.o.): 40%
reduction in food intake (4 h) ([2]; 96 mg/kg, p.o.): 76%
reduction in food intake (4 h) ([2]; 128 mg/kg, p.o.): 96%
Brain AUC0-8h [6]: 2298 ng·h/g
Brain C max [6]: 965 ± 156 ng/g
Brain C max (molar) [6]: 3.5 µM
Brain C max at pharmacologically active doses [6]: 6000-12 000
Brain C max at pharmacologically active doses (molar) [6]: 22–45 µM
potency in enhancing brain tele-methylhistamine level compared with pitolisant ([7]; mice): less potent
AUC(0-t) [8]: 2160 ng·h/mL
Kp [8]: 1.1

Cl.Clc1ccc(CCCOCCCN2CCCCC2)cc1 [Pitolisant, 1‐{3‐[3‐(4‐Chlorophenyl)propoxy]propyl}piperidine, hydrochloride]
Ki [9]: 4.1 µM
Ki [4]: 2.5 µM
Ki [10]: 5.79 µM
effect on cumulative locomotor activity over 5.5 h post-dosing ([11]; 10 and 20 mg/kg): no significant effect
reduction of modafinil-induced hyperlocomotion ([12]; modafinil 64 mg/kg): 58%
effect on modafinil-induced hyperlocomotion ([12]; modafinil 128 mg/kg): not further reduced
effect on solriamfetol-induced hyperlocomotion ([12]; solriamfetol 30 mg/kg): fully normalized
reduction of solriamfetol-induced hyperlocomotion ([12]; solriamfetol 100 mg/kg): 68%
locomotor effect in rats ([5]; 10 mg/kg, i.p., acute or after 5-day-repeated administrations): no hyperlocomotion effects
effect on food intake during the initial 4 h of the night phase ([2]; 10 and 20 mg/kg, p.o.): did not modify
Brain C max at pharmacologically active doses [6]: 10 000-20 000
Brain C max at pharmacologically active doses (molar) [6]: 35–70 µM
Brain/plasma AUC ratio ([13]; AUC0-8h): 23.5
Brain AUC0-8h [13]: 34 686 ng/g × h
Brain C max (molar) [13]: 35 µM
Brain T max [13]: 30 min
Plasma AUC0-8h [13]: 1475 ng·h/mL
Plasma C max [13]: 441 ± 69 ng/mL
Plasma T max [13]: 30 min
effect on levels of extracellular DA in the rat nucleus accumbens [14]: no effect
ED50, enhancement of brain tele-methylhistamine level ([7]; p.o., in mice): 1.6 mg/kg
plasma exposure (C max) in human at therapeutic dose ([15]; at 40 mg): ~ 36 ng/ml

NC(=O)OC[C@H](N)Cc1ccccc1 [Solriamfetol]
Kb [3]: > 10 µM
Ki [9]: 2.4 µM
Ki [4]: 4.8 µM
Ki [10]: > 10 µM
hSERT Ki ([10]; HEK293 cells expressing human SERT, Ki from IC50 by Cheng-Prusoff): inactive
change of DOPAC in the rat striatum ([1]; 30 mg/kg, p.o., 60 min): −11%
effect on DOPAC/DA ratio relative to that of D-amphetamine (2 mg/kg, i.p.) ([1]; 30 mg/kg, p.o., 60 min): about 50%
change of DA in the rat striatum ([1]; 30 mg/kg, p.o., 60 min, not significant): +4%
decrease in the DOPAC/DA ratio in the rat striatum ([1]; 30 mg/kg, p.o., 60 min after the dose): 14%
effect on 5-HIAA/5-HT ratio in the rat striatum ([1]; 3 and 30 mg/kg, p.o., 60 min after dosage): No effect
effect on extracellular levels of DA in the nucleus accumbens ([16]; 30 mg/kg): no effects
increase of extracellular levels of DA in the nucleus accumbens ([16]; 100 mg/kg, 30 min after administration): +138 % of basal levels
AUC of extracellular DA (% basal dopamine level), enhancement ([16]; 100 mg/kg, 90 min (1.5 h) post-administration period): 123%
effect on tele-methylhistamine levels in the brain of mice [17]: no significant effect
effect on tele-methylhistamine levels in the brain of mice ([17]; listed as solriamfetol): no effect
effect on cumulative locomotor activity over 5.5 h post-dosing ([11]; 30 mg/kg): no effect
locomotor effect in rats ([5]; 60 mg/kg, p.o., over the 5-day repeated administration period): no significant locomotion effect
locomotor effect in rats ([5]; 100 mg/kg, p.o., acute): no acute effects
increase of rat locomotor activity versus controls ([5]; 100 mg/kg, p.o., day 5): 185%
increase of rat locomotor activity versus same treated rats at day 1 ([5]; 100 mg/kg, p.o., day 5): 106%
inhibition of food intake (4 h) ([2]; 30 mg/kg, p.o.): 25%
inhibition of food intake (4 h) ([2]; 100 mg/kg, p.o.): 40%
Brain AUC0-8h [6]: 10 990 ng/g × h
Brain C max [6]: 3935 ± 452 ng/g
Brain C max (molar) [6]: 20 µM
Brain C max at pharmacologically active doses [6]: 12 000-40 000
Brain C max at pharmacologically active doses (molar) [6]: 60–200 µM
plasma exposure (C max) in human at therapeutic dose ([15]; at 150 mg): ~ 820 ng/ml
AUC(0-t) [8]: 1150 ng·h/mL
Kp [8]: 9.6
